This is an account of results in ChEMBL document CHEMBL4049422, “Discovery of Novel Indazole Derivatives as Orally Available β3-Adrenergic Receptor Agonists Lacking Off-Target-Based Cardiovascular Side Effects” (J Med Chem, 2017).

This series is described as follows: Cmax in Sprague-Dawley rat at 5 mg/kg, po by LC-MS/MS analysis. It is filed as ADME, organism-based. Set-up: dose 5 mg/kg, route oral. Conditions: in vivo. The procedure, abridged: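 Male Sprague-Dawley rats (n = 2 or 3) dosed orally at 5 mg/kg in saline or water (5 mL/kg). Blood taken from the subclavian vein at 0.5, 1, 2, 4, 6 and 8 h; plasma separated by centrifugation, stored at -20 °C, and drug levels measured by LC-MS/MS. Values are mean ± SD (n = 3) or the average of two experiments.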

Consider `Cc1n[nH]c2cc(OCCNC[C@H](O)c3cccc(NS(=O)(=O)C4CCC4)c3)ccc12`, for which the peak level (Cmax) was 119 ng/mL.
